ChEMBL document CHEMBL4477178, “Biflorin, Isolated from the Flower Buds of Syzygium aromaticum L., Suppresses LPS-Induced Inflammatory Mediators via STAT1 Inactivation in Macrophages and Protects Mice from Endotoxin Shock” (J Nat Prod, 2016)
Active and inactive are the calls of the source. The rule behind the calls is not given here.

Key:
RAW264.7 [1] = test: Cytotoxicity against mouse RAW264.7 cells assessed as decrease in cell viability after 24 hrs by MTT assay; format: cell-based; conditions: RAW264.7, 24 h
How it was run: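 RAW 264.7 cells seeded at 1 × 10^5 cells/mL in DMEM with 10% FBS and incubated overnight. Exposed to compound (0−400 μM) for 24 h, with or without LPS. MTT added for 4 h at 37 °C, formazan dissolved in DMSO, absorbance read at 540 nm; IC50 derived.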

Rattus norvegicus [2] = test: Antiinflammatory activity in Sprague-Dawley rat assessed as inhibition of croton oil-induced ear edema at 5 mg/kg, ip administered 1 hr before croton oil challenge measured after 3 hrs post challenge relative to control; format: functional
How it was run: (§1)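 Male SD rats given compound i.p. (5, 10 or 15 mg/kg) 1 h before topical croton oil (5% in 100 μL acetone) on the inner right ear; the left ear received acetone alone. After 3 h, rats were killed and 6 mm ear punches were taken and measured for thickness. Inhibition calculated relative to the croton-oil-only group; seven rats per group.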

[3] = target: T1, Signal transducer and activator of transcription 1 (Mus musculus) (UniProt P42225); test: Inhibition of LPS-induced STAT1 phosphorylation at Y701 in C57BL/6 mouse peritoneal macrophages at 15 to 60 uM preincubated for 1 hr followed by LPS challenge for 120 mins by Western blot analysis
T1 sequence (whole entry): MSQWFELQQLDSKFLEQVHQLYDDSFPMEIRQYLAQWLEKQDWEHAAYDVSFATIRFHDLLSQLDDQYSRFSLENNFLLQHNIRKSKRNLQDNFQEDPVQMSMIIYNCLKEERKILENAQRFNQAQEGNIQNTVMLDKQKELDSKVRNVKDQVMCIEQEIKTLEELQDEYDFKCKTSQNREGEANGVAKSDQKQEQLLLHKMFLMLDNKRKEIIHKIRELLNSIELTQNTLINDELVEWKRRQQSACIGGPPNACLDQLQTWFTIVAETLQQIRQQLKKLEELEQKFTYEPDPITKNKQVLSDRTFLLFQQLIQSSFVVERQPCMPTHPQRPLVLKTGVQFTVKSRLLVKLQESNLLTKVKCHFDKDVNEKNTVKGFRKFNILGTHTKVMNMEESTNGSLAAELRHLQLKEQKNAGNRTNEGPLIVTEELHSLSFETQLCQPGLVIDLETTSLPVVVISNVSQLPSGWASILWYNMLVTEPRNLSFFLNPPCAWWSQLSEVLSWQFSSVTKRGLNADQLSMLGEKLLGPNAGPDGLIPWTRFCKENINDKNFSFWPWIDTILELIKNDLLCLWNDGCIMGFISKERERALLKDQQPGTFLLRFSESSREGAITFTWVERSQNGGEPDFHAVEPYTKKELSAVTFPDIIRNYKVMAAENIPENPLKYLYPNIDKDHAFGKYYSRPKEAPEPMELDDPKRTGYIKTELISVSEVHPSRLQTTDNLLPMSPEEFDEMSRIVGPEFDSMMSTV
How it was run: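 Thioglycolate-elicited C57BL/6 peritoneal macrophages pretreated 1 h at 15, 30 or 60 μM, then LPS 10 μg/mL: 120 min for p-STAT1 Y701, 30 min for p-STAT1 S727, 60 min for p-STAT3 Y705. Western blot with phospho-specific and total STAT antibodies, β-actin control; three independent experiments.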

[4] = target: Signal transducer and activator of transcription 3 (Mus musculus) (UniProt P42227); test: Inhibition of LPS-induced STAT3 phosphorylation at Y705 in mouse RAW264.7 cells at 15 to 60 uM preincubated for 1 hr followed by LPS challenge for 120 mins by Western blot analysis; format: cell-based
How it was run: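 RAW 264.7 pretreated 1 h at 15, 30 or 60 μM, then LPS 10 ng/mL: 120 min for p-STAT1 Y701, 15 min for p-STAT1 S727, 120 min for p-STAT3 Y705. Western blot with phospho-specific and total STAT1/STAT3 antibodies, β-actin control; three independent experiments.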

Peritoneal macrophage [5] = test: Antiinflammatory activity in C57BL/6 mouse peritoneal macrophages assessed as inhibition of LPS-induced IL-6 production at 60 uM preincubated for 1 hr followed by LPS challenge for 48 hrs by ELISA method; format: functional; conditions: C57BL/6, Peritoneal macrophage
Peritoneal macrophage [6] = test: Antiinflammatory activity in C57BL/6 mouse peritoneal macrophages assessed as inhibition of LPS-induced PGE2 production at 60 uM preincubated for 1 hr followed by LPS challenge for 48 hrs by ELISA method; format: functional; conditions: C57BL/6, Peritoneal macrophage
Mus musculus = test: Inhibition of LPS-induced iNOS mRNA expression in C57BL/6 mouse liver at 10 mg/kg, ip pretreated for 1 hr followed by LPS challenge for 6 hrs by qRT-PCR method; format: functional, organism-based
How it was run: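 Male C57BL/6 mice given 10 mg/kg i.p. or vehicle 1 h before LPS (Salmonella enterica, 25 mg/kg i.p.); liver collected 6 h after LPS, frozen at −80 °C. Liver mRNA by SYBR qRT-PCR normalized to β-actin; protein by Western blot for p-STAT1 (Y701, S727). Eight mice per group; mean ± SD.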

[7] = target: Transcription factor Jun (Mus musculus) (UniProt P05627); test: Inhibition of LPS-induced AP-1 activity in mouse RAW264.7 cells at 15 to 60 uM preincubated for 1 hr followed by LPS challenge for 12 hrs by luciferase reporter gene assay; format: cell-based
RAW264.7 [8] = test: Antiinflammatory activity in mouse RAW264.7 cells assessed as inhibition of LPS-induced nitric oxide production preincubated for 1 hr followed by LPS challenge for 24 hrs by Griess assay; format: functional, cell-based
How it was run: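 RAW 264.7 cells plated at 2 × 10^5 cells/mL and incubated overnight. Compound given at 15, 30 or 60 μM for 1 h, then LPS 10 ng/mL for 24 h. Nitrite in the medium measured by Griess reagent (10 min, room temperature, A540) against a NaNO2 standard. L-NIL 20 μM as positive control; IC50 derived; three independent experiments.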

Rattus norvegicus [9] = test: Antiinflammatory activity in Sprague-Dawley rat assessed as inhibition of croton oil-induced ear edema at 15 mg/kg, ip administered 1 hr before croton oil challenge measured after 3 hrs post challenge relative to control; format: functional; how it was run: as §1
[10] = target: Mitogen-activated protein kinase 1 and 3 (ERK2 and ERK1) (Mus musculus) (UniProt P63085+Q63844); test: Inhibition of LPS-induced ERK1/2 phosphorylation in mouse RAW264.7 cells at 15 to 60 uM preincubated for 1 hr followed by LPS challenge for 30 mins by Western blot analysis; format: cell-based
How it was run: (§2)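 RAW 264.7 pretreated 1 h at 15, 30 or 60 μM, then LPS 10 ng/mL for 30 min. Lysates Western-blotted for p-p38, p38, p-JNK, JNK, p-ERK, ERK with β-actin control; ECL, densitometry. Three independent experiments.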

RAW264.7 [11] = test: Inhibition of LPS-induced JNK phosphorylation in mouse RAW264.7 cells at 15 to 60 uM preincubated for 1 hr followed by LPS challenge for 30 mins by Western blot analysis; format: cell-based; how it was run: as §2

Chain of Mitogen-activated protein kinase 1 and 3 (ERK2 and ERK1) (Mus musculus) (P63085 whole entry, looked up): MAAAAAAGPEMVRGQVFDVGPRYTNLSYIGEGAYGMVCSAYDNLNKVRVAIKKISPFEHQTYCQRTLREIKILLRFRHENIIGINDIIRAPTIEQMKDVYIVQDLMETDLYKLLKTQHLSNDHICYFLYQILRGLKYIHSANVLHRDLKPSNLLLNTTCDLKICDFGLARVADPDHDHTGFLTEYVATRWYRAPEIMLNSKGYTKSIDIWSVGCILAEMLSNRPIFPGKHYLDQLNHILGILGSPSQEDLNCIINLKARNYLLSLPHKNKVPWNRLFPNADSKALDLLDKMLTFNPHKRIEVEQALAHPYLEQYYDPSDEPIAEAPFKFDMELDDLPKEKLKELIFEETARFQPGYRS
Chain of Mitogen-activated protein kinase 1 and 3 (ERK2 and ERK1) (Mus musculus) (Q63844 whole entry, looked up): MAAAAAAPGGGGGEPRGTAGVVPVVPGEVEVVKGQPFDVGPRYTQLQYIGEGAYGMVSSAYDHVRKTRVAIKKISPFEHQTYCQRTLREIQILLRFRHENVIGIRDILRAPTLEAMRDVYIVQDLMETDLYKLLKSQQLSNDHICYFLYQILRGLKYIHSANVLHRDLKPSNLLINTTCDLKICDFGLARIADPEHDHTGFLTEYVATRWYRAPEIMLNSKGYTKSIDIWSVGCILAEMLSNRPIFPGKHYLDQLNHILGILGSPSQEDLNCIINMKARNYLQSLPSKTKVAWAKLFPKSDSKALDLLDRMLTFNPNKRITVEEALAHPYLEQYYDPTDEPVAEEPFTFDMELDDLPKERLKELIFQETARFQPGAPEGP
Chain of Transcription factor Jun (Mus musculus) (P05627 whole entry): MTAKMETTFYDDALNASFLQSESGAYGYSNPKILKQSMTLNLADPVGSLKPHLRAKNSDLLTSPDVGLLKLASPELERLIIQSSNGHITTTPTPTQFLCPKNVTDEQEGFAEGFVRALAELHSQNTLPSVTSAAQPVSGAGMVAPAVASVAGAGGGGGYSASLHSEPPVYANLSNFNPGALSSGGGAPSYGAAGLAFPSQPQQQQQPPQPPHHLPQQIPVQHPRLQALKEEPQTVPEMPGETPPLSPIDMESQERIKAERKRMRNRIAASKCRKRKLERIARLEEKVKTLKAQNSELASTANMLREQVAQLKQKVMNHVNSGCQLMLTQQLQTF
Chain of Signal transducer and activator of transcription 3 (Mus musculus) (P42227 whole entry): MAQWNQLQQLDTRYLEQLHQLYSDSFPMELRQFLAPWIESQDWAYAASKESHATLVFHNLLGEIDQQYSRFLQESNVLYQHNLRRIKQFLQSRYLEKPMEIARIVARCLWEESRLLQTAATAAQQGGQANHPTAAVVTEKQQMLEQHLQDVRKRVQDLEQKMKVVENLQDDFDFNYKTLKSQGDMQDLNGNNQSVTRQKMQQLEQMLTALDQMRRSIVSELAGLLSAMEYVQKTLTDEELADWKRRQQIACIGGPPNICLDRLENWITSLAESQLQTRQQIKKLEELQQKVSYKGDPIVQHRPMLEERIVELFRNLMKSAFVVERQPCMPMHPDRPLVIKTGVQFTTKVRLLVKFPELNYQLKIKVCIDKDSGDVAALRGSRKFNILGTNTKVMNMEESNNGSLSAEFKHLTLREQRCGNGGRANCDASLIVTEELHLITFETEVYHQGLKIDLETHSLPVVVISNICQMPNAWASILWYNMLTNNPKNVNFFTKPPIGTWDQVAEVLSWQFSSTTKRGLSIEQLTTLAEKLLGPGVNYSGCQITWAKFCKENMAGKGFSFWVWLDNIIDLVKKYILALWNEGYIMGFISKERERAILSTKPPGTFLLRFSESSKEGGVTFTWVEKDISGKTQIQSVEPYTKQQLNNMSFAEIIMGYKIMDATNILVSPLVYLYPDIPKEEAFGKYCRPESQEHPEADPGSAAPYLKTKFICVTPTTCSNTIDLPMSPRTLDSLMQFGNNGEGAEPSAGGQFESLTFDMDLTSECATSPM

Cc1cc(=O)c2c(O)c([C@@H]3O[C@H](CO)[C@@H](O)[C@H](O)[C@H]3O)c(O)cc2o1 [BIFLORIN]
IC50 (RAW264.7 [1]): 140 µM | inhibition in vivo at 5 mg/kg (Rattus norvegicus [2]): 33.4% | inhibition [3]: Active | inhibition [4]: Active | inhibition at 60 µM (Peritoneal macrophage [5]): 61.1% | inhibition at 60 µM (Peritoneal macrophage [6]): 42.2% | inhibition (Mus musculus): Active | inhibition [7]: inactive | IC50 (RAW264.7 [8]): 51.7 µM | inhibition in vivo at 15 mg/kg (Rattus norvegicus [9]): 74.7% | inhibition [10]: inactive | inhibition (RAW264.7 [11]): inactive
